≈ marks a conversion by molar mass, not a printed value. Calls of active or inactive are those of the source. The rule behind the calls is not given here.
What was measured:
[1] = Toxicity in mouse at 200 mg/kg, po administered 2 hrs once for 6 hrs and measured for 24 hrs; type: organism-based; settings: in vivo
Procedure, shortened: (§1)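 Two mice per route (i.p. or p.o.) received 4 increasing doses over 6 h (every 2 h) in Tween 80/EtOH/saline (7/3/90), then were followed for 24 h for health or behavioural problems. Maximal dose is set as 50% of the cumulative dose giving toxicity.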

Plasmodium falciparum [2] = experiment: Antiplasmodial activity against multidrug-resistant Plasmodium falciparum W2 assessed as intraerythrocytic growth inhibition; type: functional, organism-based
Procedure, shortened: (§2)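 Asexual intraerythrocytic P. falciparum cultured at 37 °C in RPMI with glucose, hypoxanthine, gentamycin and 10% pooled human A+/O+ serum. DMSO stocks of 5–10 mg mL⁻¹ diluted in RPMI, final DMSO at most 1%. Eight two-fold dilutions tested in three consecutive assays. Growth read as Plasmodium lactate dehydrogenase activity at 650 nm against parasitized RBC (100%) and free RBC (0%). IC50 in triplicate; artemisinin and quinine as controls.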

[3] = Toxicity in zebrafish embryos assessed as survival at highest concentration measured for 3 days relative to control; parameters: species or system Danio rerio; settings: in vivo, time 3 day, read-out: Activity
Procedure, shortened: (§3)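 Zebrafish embryos were synchronized 24 h after collection and kept at 28 °C with chorion intact, 20 per condition in duplicate. They were exposed to 100, 50, 25 or 10 μg mL⁻¹ from 100 mg mL⁻¹ DMSO stocks (final DMSO under 0.1%), with medium renewed daily for 3 days. Aspect, hatching and mortality were followed to 96 hpf against 30 control embryos in water with 0.1% DMSO.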

[4] = Toxicity in zebrafish embryo assessed as developmental defects at 10 to 100 ug/ml measured 24 hrs post fertilization; parameters: species or system Danio rerio; settings: in vivo, dose 10-100 µg/ml
Plasmodium falciparum [5] = experiment: Antiplasmodial activity against chloroquine-sensitive Plasmodium falciparum 3D7 assessed as intraerythrocytic growth inhibition; type: functional, organism-based; procedure, shortened: as §2
[6] = Toxicity in zebrafish embryos assessed as egg hatching at 10 to 100 ug/ml measured for 72 hrs relative to control; type: tissue-based, Danio rerio; settings: in vivo, at 10 to 100 µg/mL, dose 10-100 µg/ml
[7] = Selectivity index, ratio of IC50 for cytotoxicity against HUVEC cells to IC50 for antiplasmodial activity against chloroquine-sensitive Plasmodium falciparum 3D7; type: toxicity, cell-based; settings: human, read-out: Ratio IC50
[8] = Toxicity in zebrafish embryo assessed as survival at 10 to 100 ug/ml measured 24 hrs post fertilization relative to control; parameters: species or system Danio rerio; settings: in vivo, at 10 to 100 µg/mL, dose 10-100 µg/ml, read-out: Activity; procedure, shortened: as §3
[9] = Hemolytic activity in RBC (unknown origin) assessed as hemolysis at 100 ug/ml incubated for 1 hrs by absorbance based microplate reader analysis relative to control; type: toxicity, cell-based, Erythrocyte; settings: red blood cells, at 100 µg/mL, read-out: Activity
Procedure, shortened: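 Human A⁺/O⁺ RBC, 10% v/v in PBS, exposed to compound at 100 μg mL⁻¹ final (DMSO < 1%), in duplicate, stirred 1 h at RT. Centrifuged, supernatant OD₅₅₀ read. % lysis = (sample − PBS)/(1% Triton X-100 − PBS) × 100.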

[10] = Cytotoxicity against HUVEC cells assessed as inhibition of cell growth incubated for 48 hrs by fluorescence based assay; type: toxicity; settings: human
Procedure, shortened: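 HUVEC in EGM-2, at most 10 passages, seeded at 2.5 × 10⁴ cells/well and grown 24 h at 37 °C. Six 2-fold concentrations in triplicate (DMSO max 0.5%) for 48 h. PrestoBlue for 2–3 h, fluorescence 560–590 nm, growth compared with untreated cells. n = 3 separate tests.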

[11] = Toxicity in zebrafish embryos assessed as modified heart rate at 10 to 100 ug/ml measured for 3 days; parameters: species or system Danio rerio; settings: in vivo, 72 h, dose 10-100 µg/ml, time 3 day
Plasmodium berghei [12] = experiment: Antiplasmodial activity against Plasmodium berghei NK173 infected in Swiss CD-1 mouse model of malaria assessed as reduction in parasitaemia at 50 mg/kg, po measured after 4 days by giemsa staining based microscopic analysis relative to control; type: functional; parameters: scale not given: the % may be the effect or the level left; settings: time 4 day
Procedure, shortened: (§4)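 Peters' 4-day suppressive test: female Swiss CD1 mice (10 weeks, 25 ± 2 g), six per group, infected i.p. with P. berghei NK173-parasitized RBC at D1. Dosing 2–3 h post-infection, then daily for 3 days, in 7% Tween 80/3% EtOH in saline. Giemsa thin tail-blood smears (≥500 erythrocytes) at D4 (2 h post-dose) and D7. Inhibition is taken versus vehicle controls.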

Plasmodium berghei [13] = experiment: Antiplasmodial activity against Plasmodium berghei NK173 infected in Swiss CD-1 mouse model of malaria assessed as reduction in parasitaemia at 50 mg/kg, ip measured after 4 days by giemsa staining based microscopic analysis relative to control; type: functional; parameters: scale not given: the % may be the effect or the level left; settings: time 4 day; procedure, shortened: as §4
[14] = Toxicity in zebrafish embryos assessed as brain misshape at 10 to 100 ug/ml measured for 3 days; type: tissue-based, Danio rerio; settings: in vivo, 72 h, dose 10-100 µg/ml, time 3 day
[15] = Toxicity in mouse at 150 mg/kg, ip administered 2 hrs once for 6 hrs and measured for 24 hrs; type: organism-based; settings: in vivo; procedure, shortened: as §1
[16] = Aqueous solubility of compound assessed as Cmax incubated for 3 days by UV spectrophotometer based shake-flask method; type: physicochemical; settings: water (aqueous); time 3 day; read-out: Cmax
Procedure, shortened: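 Shake-flask: excess solid stirred overnight in MilliQ water at RT (~25 °C), filtered 0.45 μm, diluted, absorbance read at the λmax from a UV scan. Quantified against a 3-point calibration curve (R² > 0.95). Fresh saturated solutions were made on 3 consecutive days.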

Plasmodium falciparum [17] = experiment: Antiplasmodial activity against chloroquine-resistant Plasmodium falciparum FcB1 assessed as intraerythrocytic growth inhibition; type: functional, organism-based; procedure, shortened: as §2
[18] = Toxicity in zebrafish embryos assessed as reduction in brain size at 10 to 100 ug/ml measured for 3 days; type: tissue-based, Danio rerio; settings: in vivo, 72 h, dose 10-100 µg/ml, time 3 day
Plasmodium berghei [19] = experiment: Antiplasmodial activity against Plasmodium berghei NK173 infected in Swiss CD-1 mouse model of malaria assessed as reduction in parasitaemia at 4 mg/kg, ip measured after 7 days by giemsa staining based microscopic analysis; type: functional, organism-based; settings: time 7.0 day; procedure, shortened: as §4
Plasmodium berghei [20] = experiment: Antiplasmodial activity against Plasmodium berghei NK173 infected in Swiss CD-1 mouse model of malaria assessed as reduction in parasitaemia at 25 mg/kg, po measured after 7 days by giemsa staining based microscopic analysis; type: functional, organism-based; settings: time 7.0 day; procedure, shortened: as §4
[21] = Toxicity in zebrafish embryos assessed as reduction in egg hatching measured for 72 hrs; parameters: species or system Danio rerio; settings: in vivo, dose 10-100 µg/ml
[22] = Toxicity in zebrafish embryos assessed as reduction in egg hatching at 10 to 100 ug/ml measured 5 days post fertilization; parameters: species or system Danio rerio; settings: in vivo, 120 h, dose 10-100 µg/ml, time 5 day

SMILES	IC50 (Plasmodium falciparum [2])	IC50 (Plasmodium falciparum [5])	selectivity ratio [7]	hemolysis at 1 h, 100 ug/ml [9]	IC50 at 48 h [10]	solubility thermodynamic at 72 h [16]	IC50 (Plasmodium falciparum [17])	other results
O=C(OCCCOC(=O)c1cc(O)c(O)c(O)c1)c1cc(O)c(O)c(O)c1	4.1 µM	5.8 µM	> 23	< 1%	> 132 µM	2700 µM (≈ 1030 µg/mL)	3.2 µM	Activity [1]: Non-Toxic; survival at 72 h [3]: > 90%; Activity [4]: Non-Toxic; Activity [6]: 100%; survival at 24 h [8]: > 95%; Activity [11]: Non-Toxic; Activity (Plasmodium berghei [12]): 5%; Activity (Plasmodium berghei [13]): 26%; Activity [14]: Non-Toxic; Activity [15]: Non-Toxic; Activity [18]: Non-Toxic
O=C(OCCCOC(=O)c1cc(O)c(O)c(O)c1)c1ccc(O)c(O)c1	7.6 µM	5.5 µM	41	< 1%	84 µM	280 µM (≈ 102 µg/mL)	4.9 µM	
C=C[C@H]1CN2CC[C@H]1C[C@H]2[C@H](O)c1ccnc2ccc(OC)cc12 [QUININE]		0.6 µM		< 1%				
COCOc1cc(C(=O)OCCCOC(=O)c2cc(OCOC)c(OCc3ccc4ccccc4c3)c(OCOC)c2)cc(OCOC)c1OCc1ccccc1		21 µM		< 1%				
O=C(OCCCOC(=O)c1cc(O)c(O)c(O)c1)c1cc(O)cc(O)c1	3.6 µM	4.6 µM	> 21	< 1%		1200 µM (≈ 437 µg/mL)	3.8 µM	
O=C(OCCCCOC(=O)c1cc(O)c(O)c(O)c1)c1cc(O)c(O)c(O)c1	5 µM	3.7 µM	> 35	< 1%	> 127 µM	150 µM (≈ 59.1 µg/mL)	5.7 µM	survival at 72 h [3]: > 90%; Activity [4]: Non-Toxic; Activity [6]: 100%; survival at 24 h [8]: > 95%; Activity [11]: Non-Toxic; Activity [14]: Non-Toxic; Activity [18]: Non-Toxic
O=C(OCCCOC(=O)c1cc(O)c(OCCOCc2ccccc2)c(O)c1)c1cc(O)c(OCCOCc2ccccc2)c(O)c1		3.2 µM	5	< 1%	15 µM			
O=C(OCCCOC(=O)c1ccccc1)c1ccccc1		> 352 µM		< 1%		7 µM (≈ 1.99 µg/mL)		
O=C(OCCCOC(=O)c1cc(O)c(OCc2ccc3ccccc3c2)c(O)c1)c1cc(O)c(OCc2ccc3ccccc3c2)c(O)c1	1.8 µM	4 µM	2.4	< 1%	9.7 µM		1.1 µM	
C[C@@H]1CC[C@H]2[C@@H](C)C(=O)O[C@@H]3O[C@@]4(C)CC[C@@H]1[C@]32OO4 [ARTEMISININ]		0.013 µM		< 1%			17 µM	
CCN(CC)CCCC(C)Nc1ccnc2cc(Cl)ccc12 (stereo not drawn) [CHLOROQUINE]				< 1%				Activity (Plasmodium berghei [19]): inactive; Activity (Plasmodium berghei [20]): inactive
O=C(NCCCOC(=O)c1cc(O)c(O)c(O)c1)c1cc(O)c(O)c(O)c1	6.8 µM	6.3 µM	11	< 1%	59 µM	2100 µM (≈ 797 µg/mL)	4.7 µM	Activity [21]: Dose-Dependent Effect; survival at 72 h [3]: > 90%; Activity [4]: Non-Toxic; Activity [22]: Toxic; survival at 24 h [8]: > 95%; Activity [11]: Non-Toxic; Activity [14]: Non-Toxic; Activity [18]: Non-Toxic
O=C(OCCCOC(=O)c1ccc(O)c(O)c1)c1ccc(O)c(O)c1		9 µM	> 42	< 1%	> 144 µM	33 µM (≈ 11.5 µg/mL)		
O=C(Nc1ccc(OC(=O)c2cc(O)c(O)c(O)c2)cc1)c1cc(O)c(O)c(O)c1	2.9 µM	3.9 µM	> 13	< 1%	> 121 µM	66 µM (≈ 27.3 µg/mL)	3.1 µM	
O=C(Nc1cccc(OC(=O)c2cc(O)c(O)c(O)c2)c1)c1cc(O)c(O)c(O)c1	3.4 µM	2.1 µM	6	< 1%	54 µM	300 µM (≈ 124 µg/mL)	3.7 µM	
O=C(OCCCOC(=O)c1cc(O)c(OCc2ccc3ccccc3c2)c(O)c1)c1cc(O)c(OCc2ccccc2)c(O)c1	0.4 µM	0.9 µM	5	< 1%	6.9 µM		0.9 µM	
COCOc1cc(C(=O)OCCCOC(=O)c2cc(OCOC)c(OCc3ccccc3)c(OCOC)c2)cc(OCOC)c1OCc1ccccc1		4.5 µM		< 1%		3 µM (≈ 2.21 µg/mL)		
O=C(OCCCOC(=O)c1cc(O)c(O)c(O)c1)c1ccccc1	13 µM	27 µM	3	< 1%	78 µM	600 µM (≈ 199 µg/mL)	11 µM	
O=C(OCCOC(=O)c1cc(O)c(O)c(O)c1)c1cc(O)c(O)c(O)c1	6.7 µM	3.7 µM	19	< 1%	69 µM	430 µM (≈ 157 µg/mL)	3.7 µM	survival at 72 h [3]: > 90%; Activity [4]: Non-Toxic; Activity [6]: 100%; survival at 24 h [8]: > 95%; Activity [11]: Non-Toxic; Activity [14]: Non-Toxic; Activity [18]: Non-Toxic
O=C(OCCCOC(=O)c1cc(O)c(OCCO)c(O)c1)c1cc(O)c(O)c(O)c1	7.6 µM	20 µM	> 14	< 1%	> 118 µM		4.3 µM	

From ChEMBL document CHEMBL5252676, “Dimeric polyphenols to pave the way for new antimalarial drugs” (RSC Med Chem, 2023)
